# The source made the active and inactive calls. No cut-off for these calls is given here.
# Legend:
# Mus musculus [1] = experiment: percentage change in plasma glucose concentration of drug treated mice relative to vehicle controls at 100 mg/kg (once daily perorally x 4) in groups of db/db mice compared to vehicle control; format: functional; settings: route oral
# Outline: (§1)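 Male C57BL/KsJ db/db mice (2-7 months, 35-60 g), 4 h fasted baseline tail blood on day 1; extremes excluded, randomized into groups (N = 4-6) of equal mean glucose. Dosed po as suspension in 2% Tween 80/saline on afternoons of days 1-3 (fed) and day 4 after 3 h fast. Plasma glucose (Abbott VP analyzer) 2 and 4 h post-dose, mean versus day-1 baseline; ANOVA with one-sided Dunnett's test against vehicle.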
# Mus musculus [2] = experiment: percentage change in plasma glucose concentration of drug treated mice relative to vehicle controls at 20 mg/kg (once daily perorally x 4) in groups of db/db mice; format: functional; settings: route oral; outline: as §1
# Mus musculus [3] = experiment: percentage change in plasma glucose concentration of drug treated mice relative to vehicle controls at 20 mg/kg (once daily perorally x 4) in groups of db/db mice compared to vehicle control; format: functional; settings: route oral; outline: as §1
# Mus musculus [4] = experiment: percentage change in plasma glucose concentration of drug treated mice relative to vehicle controls at 5 mg/kg (once daily perorally x 4) in groups of db/db mice; not active, generally less than -15% change; format: functional, organism-based; parameters: dose 5 mg/kg; outline: as §1
# Mus musculus [5] = experiment: Percentage change in plasma glucose concentration of drug treated mice relative to vehicle controls at 100 mg/kg (once daily perorally x 4) in groups of db/db mice; NA = not active; format: functional, organism-based; parameters: dose 100 mg/kg; outline: as §1
# Mus musculus [6] = experiment: Percentage change in plasma glucose concentration of drug treated mice relative to vehicle controls at 20 mg/kg (once daily perorally x 4) in groups of db/db mice; NA = not active
# Mus musculus [7] = experiment: percentage change in plasma glucose concentration of drug treated mice relative to vehicle controls at 100 mg/kg (once daily perorally x 4) in groups of db/db mice; NA= not active; format: functional, organism-based; parameters: dose 100 mg/kg; outline: as §1
# Mus musculus [8] = experiment: percentage change in plasma glucose concentration of drug treated mice relative to vehicle controls at 100 mg/kg (once daily perorally x 4) in groups of db/db mice; format: functional; settings: route oral; outline: as §1
# [9] = Partition coefficient (logP); format: physicochemical; settings: octanol/water
# Outline: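 Manual shake-flask octanol/aqueous partition. Buffer was 0.01 M K2HPO4 at pH 7.4. Sample was shaken 1 min, equilibrated 4 h, and phases separated and centrifuged. Each phase was quantified by reverse-phase C18 HPLC (acetonitrile/0.01 M […] pH 3.5, 214 nm). Average of at least two runs.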
# [10] = Dissociation constant measured by potentiometric titration (in duplicate) in 1:1 dioxane-water using a Fisher accumet pH meter model 630 and a Perkin-Elmer chart recorder model 56.; format: physicochemical
# Outline: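 Apparent pKa from potentiometric titration with 0.1 N NaOH in dioxane–water (1:1). Sample concentration 0.2 mM, solvent 30 mL, 25 °C, titrant flow 0.17 mL/min. Value is the average of two runs. The system was conditioned and checked in duplicate against piperazine, allantoin, barbituric acid and ciglitazone standards.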
# Mus musculus [11] = experiment: percentage change in plasma glucose concentration of drug treated mice relative to vehicle controls at 100 mg/kg (once daily perorally x 4) in groups of db/db mice; Not active; format: functional, organism-based; parameters: dose 100 mg/kg; outline: as §1
# Mus musculus [12] = experiment: percentage change in plasma glucose concentration of drug treated mice relative to vehicle controls at 20 mg/kg (once daily perorally x 4) in groups of db/db mice; NA = not active; format: functional, organism-based; parameters: dose 20 mg/kg; outline: as §1
structure (smiles),measurement,setting,value
Oc1[nH]nc(C(F)(F)F)c1Cc1ccccc1,Change,Mus musculus [1],-33%
same,Change,Mus musculus [2],-18%
CCc1n[nH]c(O)c1Cc1ccc2ccccc2c1,Change,Mus musculus [3],-32%
same,Change,Mus musculus [4],Not significant
Cc1n[nH]c(O)c1Cc1ccccc1,Change,Mus musculus [5],inactive
Oc1cc(C23CC4CC(CC(C4)C2)C3)n[nH]1,Change,Mus musculus [6],inactive
Oc1[nH]nc(C(F)(F)F)c1Cc1ccc2c(c1)CCC(Cc1ccccc1)O2 (configuration not stated),Change,Mus musculus [5],inactive
C[n+]1nn(Cc2ccccc2)c([O-])c1Cc1ccc2ccccc2c1,Change,Mus musculus [7],inactive
Cc1[nH]oc(=O)c1Cc1ccc2ccccc2c1,Change,Mus musculus [8],-17%
Oc1[nH]nc2c1CCc1sccc1-2,Change,Mus musculus [5],inactive
CC(C)c1n[nH]c(O)c1Cc1ccc2ccccc2c1,Change,Mus musculus [1],-30.4%
O=C(O)c1cc(-c2ccc3ccccc3c2)[nH]n1,Change,Mus musculus [5],inactive
NNc1n[nH]c(O)c1Cc1ccc2ccccc2c1,Change,Mus musculus [5],inactive
O=C(O)C(=O)/C=C(\O)c1ccc2ccccc2c1,Change,Mus musculus [1],-28%
Cc1onc(O)c1Cc1ccc2ccccc2c1,Change,Mus musculus [1],-48%
same,Change,Mus musculus [3],-25%
CC1(COc2ccc(CC3SC(=O)NC3=O)cc2)CCCCC1 (configuration not stated) [CIGLITAZONE],logP,[9],3.61
same,pKa,[10],7.8
same,Change,Mus musculus [1],-28%
O=[N+]([O-])c1ccc(-c2n[nH]c(O)c2Cc2ccc3ccccc3c2)cc1,Change,Mus musculus [5],inactive
O=C(O)CCc1ccc2ccccc2c1,logP,[9]; read-out: logP,1.09
same,pKa,[10],6.52
same,Change,Mus musculus [11],inactive
Oc1cc(CSc2ccc3ccccc3c2)no1,Change,Mus musculus [5],inactive
Oc1cc(CSc2nc3ccccc3s2)no1,Change,Mus musculus [5],inactive
Oc1nnnn1Cc1ccc2ccccc2c1,Change,Mus musculus [5],inactive
Oc1[nH]nc(C(F)(F)C(F)(F)F)c1Cc1ccc2ccccc2c1,Change,Mus musculus [5],inactive
Oc1[nH]nc(C(F)(F)F)c1Cc1ccc2nccnc2c1,Change,Mus musculus [3],-27%
Oc1cc(Cc2ccc3ccccc3c2)n[nH]1,Change,Mus musculus [5],inactive
Cc1c(Cc2ccc3ccccc3c2)n[nH]c1O,Change,Mus musculus [12],inactive
Oc1onc(-c2ccccc2)c1Cc1ccc2ccccc2c1,Change,Mus musculus [5],inactive
Cc1n[nH]c(O)c1Cc1ccc2ccccc2c1Br,Change,Mus musculus [2],-20%
CCc1o[nH]c(=O)c1Cc1ccc2ccccc2c1,Change,Mus musculus [12],inactive
CCCc1o[nH]c(=O)c1Cc1ccc2ccccc2c1,Change,Mus musculus [12],inactive
COCc1n[nH]c(O)c1Cc1ccc2ccccc2c1,Change,Mus musculus [1],-39%
same,Change,Mus musculus [12],inactive
Oc1cc(CSc2nc3ccccc3s2)n[nH]1,Change,Mus musculus [5],inactive

# From ChEMBL document CHEMBL1128240, “Studies on new acidic azoles as glucose-lowering agents in obese, diabetic db/db mice” (J Med Chem, 1995)
